Here are results for 14 molecules from ChEMBL document CHEMBL1125578, “Synthesis of a series of nitrothiophenes with basic or electrophilic substituents and evaluation as radiosensitizers and as bioreductively activated cytotoxins” (J Med Chem, 1991).

The test system of series [1] is V79. The series can be described thus: Reduction of optical density by 50% compared to controls when assay was performed under nitrogen in Hypoxic V79 Cells. It is filed as functional, Cricetulus griseus. Summed up:
(§1)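 V79 cells were tested in an MTT assay, with incubations run under air or under nitrogen. Optical density was taken as proportional to the number of viable cells at the end of incubation. C50 is the concentration lowering optical density by 50% versus controls. The ratio is C50(AIR)/C50(N2).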

In series [2] the test system is V79. The series can be described thus: Compound was evaluated for its concentration to reduce the optical density by 50% compared to controls when assay was performed under air in […] V79 Cells. It is filed as functional, Cricetulus griseus. Summed up:
as §1

The nature of series [3]: The ratio of C50(AIR) to that of C50(N2). It is filed as functional. An outline of the steps:
as §1

Series [4] has as its system V79 cells (Cricetulus griseus). The series can be described thus: In vitro concentration of gamma-radiation to give an enhancement ratio of 1.6 when compared to control V79.
Series [5] concerns V79. The series is described as follows: Reduction of optical density by 50% compared to controls when assay was performed under air in […] V79 Cells. It counts as functional, Cricetulus griseus. An outline of the steps:
as §1

A further series deals with Mus musculus. The series is described as follows: The maximum tolerated dose described as the highest single intraperitoneal dose which did not produce severe or persistent clinical signs or death of the adult non-tumor bearing mice within 24 hours. It is filed as functional. An outline of the steps: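 Adult non-tumor-bearing mice received escalating single ip doses of compound, dissolved fresh in 0.1 M phosphate-buffered saline, pH 7.4, at 0.02 mL/g body weight.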

Series [6] can be described thus: In vivo radiosensitization of KHT tumors in mice by administration at a dose of 0.17 mmol/kg intraperitoneally. The optimum time interval between injection and irradiation of tumor was 60 minutes. It is filed as ADME, organism-based. The settings on record: mouse, ip, 1 h.
A short description of series [7]: In vivo radiosensitization of KHT tumors in mice by administration at a dose of 0.34 mmol/kg intraperitoneally. The optimum time interval between injection and irradiation of tumor was 30 minutes. It counts as ADME, organism-based. The conditions noted are these: mouse, ip, 0.5 h.
Series [8] is described as follows: In vivo radiosensitization of KHT tumors in mice by administration at a dose of 0.38 mmol/kg intraperitoneally. The optimum time interval between injection and irradiation of tumor was 60 minutes. It counts as ADME, organism-based. The conditions noted are these: mouse, ip, 1 h.

As for `C=CCNC(=O)c1ccc([N+](=O)[O-])s1`, the C50 with V79 [1] is listed as 0.11 mM; with V79 [2], 0.3 mM. Further, the Ratio in series [3] was determined as 2.5. The Activity in [4] is given as 0.08 mM.

As to `COC(=O)[C@H](CCCCN)NC(=O)c1cc([N+](=O)[O-])c(C)s1.Cl`, the C50 in the series with V79 [5] and in the series on V79 [1] was 0.35 mM in each case. Besides, the MTD in the series with Mus musculus turned out to be 0.34 mM/kg. Besides, in series [3], the Ratio came out at 1. Besides, in [4], the Activity was determined as 0.05 mM.

For `Cl.O=C(NCCN1CCCCC1)c1ccc([N+](=O)[O-])o1`, the values for the C50 in the series with V79 [5] and in the series with V79 [1] were 0.05 mM and 0.016 mM, respectively. Moreover, the MTD in the series on Mus musculus came out at 0.17 mM/kg. Moreover, the Surviving fraction in [6] stood at 0.0022. The Ratio in series [3] was determined as 3. For the same molecule, in [4], the Activity is listed as 0.01 mM.

In the series with Mus musculus, `Cc1sc(C(=O)NCCN(C)C)cc1[N+](=O)[O-].Cl` returned an MTD of 0.34 mM/kg. In series [4], the Activity is 0.1 mM. In addition, the Surviving fraction in series [7] came to 0.005.

As for `O=C(/C=C/c1ccc([N+](=O)[O-])s1)NCC1CO1` (stereo unspecified), the C50 in the series with V79 [5] and with V79 [1] was 0.08 mM in each case. The Ratio in series [3] stood at 1. Also, the Activity in series [4] stood at 0.05 mM.

Turning to `Cc1sc(C(=O)NCCN2CCOCC2)cc1[N+](=O)[O-].Cl`, the C50 in the series on V79 [5] and in the series on V79 [1] was 2.5 mM each time. The same molecule showed an MTD in the series on Mus musculus of 0.34 mM/kg. For the same molecule, in series [3], the Ratio was found to be 1. In addition, the Activity in [4] came to 1 mM.

For `Cc1sc(C(=O)NCC2CO2)cc1[N+](=O)[O-]` (stereo unspecified), the results for the C50 in the series with V79 [5] and in the series on V79 [1] were 0.35 mM and 0.4 mM, respectively. Moreover, in series [3], the Ratio is 0.9. For the same molecule, the Activity in series [4] is 0.2 mM.

On to `COCC(O)Cn1ccnc1[N+](=O)[O-]` (stereo unspecified) [MISONIDAZOLE], for which the C50 with V79 [5] was found to be 45 mM; in the series on V79 [1] it was 4 mM. This molecule gave an MTD in the series with Mus musculus of 4 mM/kg. Also, the Activity in series [4] is listed as 0.6 mM.

For the molecule `Cc1sc(C(=O)NCCN2CCCCC2)cc1[N+](=O)[O-].Cl`, the C50 with V79 [5] is reported as 1.8 mM; with V79 [1] it was 0.8 mM. The MTD in the series with Mus musculus was less than 0.34 mM/kg. Also, the Ratio in series [3] came to 2.3. The Activity in series [4] is listed as 0.07 mM.

Regarding `Br.O=[N+]([O-])c1nccn1CC(O)CNCCBr` (stereo unspecified), the C50 with V79 [5] is 2.3 mM; in the series on V79 [1] it was 0.09 mM. Further, the MTD in the series on Mus musculus worked out at 1 mM/kg. Moreover, in [3], the Ratio stood at 26. Moreover, the Activity in series [4] is on record as 0.1 mM.

For the molecule `Cc1cc(CC2CO2)sc1[N+](=O)[O-]` (stereo unspecified), the C50 in the series with V79 [5] was 0.065 mM; in the series with V79 [1] it was 0.045 mM. In addition, the Ratio in series [3] is 1.3. Besides, the Activity in series [4] is recorded as 0.06 mM.

As for `O=[N+]([O-])c1nccn1CC(O)CN1CC1` (stereo unspecified), in [8], the Surviving fraction turned out to be 0.00083. In addition, the C50 with V79 [5] is listed as 0.3 mM; in the series with V79 [1], 0.0045 mM. Also, in the series on Mus musculus, the MTD was determined as 0.38 mM/kg. In addition, in series [3], the Ratio stood at 67. Moreover, the Activity in series [4] turned out to be 0.1 mM.

For the molecule `O=C(NCC1CO1)c1ccc([N+](=O)[O-])s1` (stereo unspecified), the C50 with V79 [5] and in the series on V79 [1] was 0.15 mM throughout. Further, the Ratio in [3] is 1. Also, in series [4], the Activity stood at 0.05 mM.

The molecule `Cc1sc(C(=O)NCCCN2CCCC2)cc1[N+](=O)[O-].Cl` displayed an MTD in the series with Mus musculus of 0.24 mM/kg. Further, the Activity in [4] is on record as 0.03 mM.
